# Compound activity as filed in PubChem.
# Shown are actives, neighbours in structure and some others; about 4.1% of the full set was active somewhere.
# KCNK9 inh: KCNK9 potassium channel inhibitors, primary screen, HEK293 cells, thallium flux; Potassium channel subfamily K member 9 (Homo sapiens), Q9NPC2; FluxOR thallium flux fluorescence; stronger effect = lower value; B-score at 10 µM; actives 1.2% (n = 310,000);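 active = ratio B-score over 3 SD below the library mean, with starting fluorescence within 5 SD of its mean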;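 note: negative B-score means less thallium flux so channel inhibition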
# KCNK3 block: human KCNK3 channel inhibitors, primary screen, CHO cells, FluxOR thallium flux, B-score. Potassium channel subfamily K member 3 (Homo sapiens), O14649. FluxOR fluorescence; stronger effect = lower value. B-score at 10 µM. actives 0.84% (n = 340,000);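 active = B-score under library mean minus 4 SD, starting fluorescence ratio at most library mean plus 5 SD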;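 note: more negative B-score means stronger inhibition of thallium flux through KCNK3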
# KCNQ1 act: potentiators or activators of KCNQ1 channel, primary screen, cell-based, thallium flux, high-throughput; Potassium voltage-gated channel subfamily KQT member 1 (Homo sapiens), P51787; CHO-K1 KCNQ1, thallium flux FluxOR fluorescence; stronger effect = higher value; B-score at 10 µM; actives 0.35% (n = 310,000);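 active = fluorescence ratio B-score, a plate-corrected score, at least three library SD, with initial intensity B-score within 5 SD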
#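 System: Stable KCNQ1 CHO-K1 line | Incubation: 90 min dye loading and 20 min compound exposure, both at room temperature | Measure: Ratio B score | Medium: Assay buffer for compound exposure, DMSO matched across wells | Compound dosing: Single-concentration screen | Probe or stimulus: K+/Tl+ depolarizing stimulus | Measured by: Kinetic FluxOR fluorescence, 10 s baseline plus 110 s post-stimulus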
# hERG protect: hERG rescue from dofetilide block, primary screen, cell-based, CHO-hERG, FluxOR thallium flux, dofetilide IC70 | dofetilide IC70 present | activation (rescue from dofetilide block), less the hit threshold, % at 10 µM | actives 0.51% (n = 310,000);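 active = activation above the mean of controls blocked by dofetilide plus 5 SD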;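 note: thallium influx through hERG after potassium depolarization seen as dye fluorescence rise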
# KCC2 mod: KCC2 cotransporter modulators, thallium flux, primary screen, cell-based, HEK293 KCC2, FluoZin-2 fluorescence, MLSMR; KCC2 cells, thallium flux FluoZin-2 fluorescence; actives 2.2% (n = 190,000); AID 1456, 2008; B-score of Tl+ flux slope (higher = more flux/activation; lower = inhibition) at 10 µM; Solute carrier family 12 member 5 (Homo sapiens), Q9H2X9;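 active = thallium flux slope and its plate-corrected score both differing from the plate sample mean at a set confidence after two filtering rounds, in either direction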;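 note: slope of fluorescence scaled to starting intensity during 10 to 20 s after thallium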
# Target sequence (Q9H2X9 whole entry, looked up): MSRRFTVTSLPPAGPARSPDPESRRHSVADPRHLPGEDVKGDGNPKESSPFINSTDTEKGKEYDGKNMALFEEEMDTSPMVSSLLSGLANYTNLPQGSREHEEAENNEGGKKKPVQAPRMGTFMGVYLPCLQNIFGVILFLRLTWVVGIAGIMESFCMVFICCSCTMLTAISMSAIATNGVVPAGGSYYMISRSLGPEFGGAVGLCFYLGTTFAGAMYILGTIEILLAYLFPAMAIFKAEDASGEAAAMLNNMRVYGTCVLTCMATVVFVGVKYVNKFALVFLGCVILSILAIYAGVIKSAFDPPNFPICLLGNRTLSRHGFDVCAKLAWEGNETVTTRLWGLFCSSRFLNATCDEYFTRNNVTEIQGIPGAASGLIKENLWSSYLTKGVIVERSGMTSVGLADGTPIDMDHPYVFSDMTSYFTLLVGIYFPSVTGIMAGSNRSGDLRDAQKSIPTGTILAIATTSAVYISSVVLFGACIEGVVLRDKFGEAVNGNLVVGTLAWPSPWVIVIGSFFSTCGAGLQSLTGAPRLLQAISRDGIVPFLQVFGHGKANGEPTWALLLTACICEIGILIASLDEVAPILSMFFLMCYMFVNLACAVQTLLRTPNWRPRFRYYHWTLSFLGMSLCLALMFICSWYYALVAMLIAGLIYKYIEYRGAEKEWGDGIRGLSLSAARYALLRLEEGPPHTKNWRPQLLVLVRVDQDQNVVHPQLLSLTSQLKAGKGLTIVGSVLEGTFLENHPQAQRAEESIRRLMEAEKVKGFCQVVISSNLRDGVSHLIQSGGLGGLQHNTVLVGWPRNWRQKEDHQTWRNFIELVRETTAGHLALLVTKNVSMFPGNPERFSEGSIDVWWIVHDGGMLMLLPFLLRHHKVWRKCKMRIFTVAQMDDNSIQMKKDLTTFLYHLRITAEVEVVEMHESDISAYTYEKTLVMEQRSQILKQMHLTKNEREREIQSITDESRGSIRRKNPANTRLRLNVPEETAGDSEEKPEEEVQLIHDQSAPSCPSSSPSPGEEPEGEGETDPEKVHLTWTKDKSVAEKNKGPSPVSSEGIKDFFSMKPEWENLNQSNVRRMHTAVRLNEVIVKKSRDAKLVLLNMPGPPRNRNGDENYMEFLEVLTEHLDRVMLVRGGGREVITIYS
# KCNQ1 inh: inhibitors of human KCNQ1 channel, primary screen, cell-based, thallium flux, high-throughput. Potassium voltage-gated channel subfamily KQT member 1 (Homo sapiens), P51787. CHO-K1 KCNQ1, FluxOR thallium flux fluorescence; stronger effect = higher value. B-score at 10 µM. actives 1.3% (n = 310,000);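 active = compounds whose thallium flux B-score, printed positive for inhibition, exceeds three library SD while starting fluorescence stays within three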;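 note: channel opened by potassium depolarization with thallium stimulus after 20 min compound exposure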
# KCNK9 block conf: KCNK9 potassium channel inhibitors, confirmation, HEK293 cells, thallium flux, duplicate. actives 43% (n = 4,900). inhibition, % at 10 µM. FluxOR thallium flux fluorescence. shares compounds with KCNK9 inh. AID 492992, 2010;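 active = thallium signal inhibited by more than 5 SD of the compound-free buffer control wells, on both duplicate plates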;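 note: 0% = assay buffer control wells without compound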
# Kir21 sel: mouse Kir2.1 channel inhibition, confirmation, selectivity assay for KCNK9 modulator project, cell-based, HEK293, thallium flux. shares compounds with KCNK9 inh. Kir2.1 cells, FluxOR thallium flux fluorescence. inhibition, % at 10 µM. actives 4% (n = 4,900). AID 492993, 2010;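 active = thallium signal drop more than 5 SD beyond the mean of the no-compound control wells, seen in both duplicate plates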;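 note: signal is fluorescence rise after thallium addition divided by baseline fluorescence; plate controls were assay buffer only for no effect and full block by chlorpromazine control for full effect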
# KCNK9 uninduced: thallium flux in non-induced HEK293 cells, confirmation, counter-screen for KCNK9 inhibitor project, cell-based, second counter screen, non-induced KCNK9-HEK293; shares compounds with KCNK9 inh; FluxOR thallium flux; inhibition, % at 10 µM; actives 40% (n = 4,900);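 active = thallium signal drop beyond 5 SD of the untreated control mean, on both duplicate plates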;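 note: plate controls were buffer only IC0 wells for no effect and SID17386958 at its maximal inhibitory level for full effect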
# * marks the source's active call; other numbers are inactive results; i = inactive; · = no result shown.
SMILES,KCNK9 inh,KCNK3 block,KCNQ1 act,hERG protect,KCC2 mod,KCNQ1 inh,KCNK9 block conf,Kir21 sel,KCNK9 uninduced
CCOc1ccccc1N1CCN(C(=O)C2c3ccccc3Oc3ccccc32)CC1,-12*,-9.3*,i,-9,0.022,i,45%*,i,36%*
O=C(Nc1ccc(C(F)(F)F)cc1Cl)c1ccc(Cn2cc(Br)cn2)o1,-12*,i,i,-2,·,i,37%*,i,46%*
O=C1CSC(=S)N1/N=C/c1cc(Br)c(O)c(Br)c1,-9.8*,i,i,-33,·,i,64%*,57%*,70%*
COc1nc(SC)nc(Cl)c1Cc1ccc(OC(C)C)cc1,i,i,i,-7,-0.4,i,i,i,26%*
COc1ccc(C)cc1NC(=O)C(OC(=O)CNC(=O)c1ccc(Br)cc1)c1ccccc1 (stereo not drawn),-10*,i,i,-7,0.15,i,36%*,i,38%*
COc1ccc(/C=C2/SC(=S)N(NS(=O)(=O)c3ccc(C)cc3)C2=O)cc1,i,i,12*,-10,·,i,i,i,i
CCN1/C(=C(\O)c2ccccc2)C(=O)c2ccccc2S1(=O)=O,i,i,i,-4,1.7,i,·,·,·
CCC(CC)=N/N=C/c1c(O)n(CC)c2cc(C3=NNC(=O)CC3)ccc12,i,i,i,-5,-0.0064,i,·,·,·
Cc1cc2[nH]c(=O)c(=O)[nH]c2cc1S(=O)(=O)N(C)C1CCCCC1,i,i,i,-8,·,i,·,·,·
CN(CC(=O)Nc1ccccc1Oc1ccccc1)Cc1ccccc1F,-13*,i,i,-20,0.78,i,78%*,47%*,42%*
CC(NC(=O)CN(c1ccccc1F)S(C)(=O)=O)c1ccccc1 (stereo not drawn),i,i,i,-2,·,i,·,·,·
COC(=O)CSc1nnnn1-c1cccc2ccccc12,i,i,i,1,·,i,·,·,·
CCOC(=O)c1c(-c2ccccc2)csc1NC(=O)c1cc(S(=O)(=O)N2CCOCC2)ccc1C,i,i,i,-10,-0.65,i,i,i,i
CC(C)(C)c1nnc(NC(=O)CN2C(=O)C3C4C=CC(C4)C3C2=O)s1 (stereo not drawn),i,i,i,-10,-0.059,i,·,·,·
COc1ccc(NC2CCCN(C(=O)c3cn(C)c4ccccc34)C2)cc1 (stereo not drawn),i,i,i,-6,·,i,i,i,i
CCCCCCCOC1(c2ccccc2)OC(=O)c2ccccc21 (stereo not drawn),-16*,i,i,-16,-0.14,i,70%*,i,48%*
CCOc1ccc2c(c1)-c1c(ssc1=S)C(C)(C)N2C(=O)CSC1=NCCS1,-13*,i,i,-17,0.18,i,70%*,i,34%*
CNC[C@H](CC1CCCCC1)NC[C@H](Cc1ccccc1)NCCC12CC3CC(CC(C3)C1)C2,-10*,i,i,-3,·,i,62%*,80%*,26%*
Nc1cc(C(=O)O)c(N)c2c1C(=O)c1ccccc1C2=O,i,i,i,-24,-0.19,i,·,·,·
C=CCN(c1ccccc1)S(=O)(=O)c1cccc(C(=O)OCC(=O)NC2CC2)c1,i,i,i,-8,-0.011,i,·,·,·
CCNC(=O)CC1C(=O)N(c2ccccc2)C(=O)N1CCC(C)C (stereo not drawn),i,i,i,-5,-0.37,i,·,·,·
COc1ccc(OCc2cc(C(=O)N3CCN(C4CCCC4)CC3)no2)c(Cl)c1,i,i,i,-14,·,i,i,i,i
CN(C)S(=O)(=O)c1ccc(N2CCCC2)c(C(=O)Nc2ccccc2Br)c1,i,i,i,-11,·,i,i,i,i
Cc1cccc(Cc2nnc(CCC(=O)NCc3cn4ccccc4n3)o2)c1,i,i,i,-7,-0.95,i,·,·,·
Cc1ccc(C)c(Cn2nnc3c(=O)[nH]c(C4CCCN(C(=O)C5CCCCC5)C4)nc32)c1 (stereo not drawn),-18*,i,i,-10,·,i,64%*,i,25%*
SMILES,KCNK9 inh,KCNK3 block,KCNQ1 act,hERG protect,KCC2 mod,KCNQ1 inh,KCNK9 block conf,Kir21 sel,KCNK9 uninduced
CCOC(=O)N1CCN(C(c2ccc(C)cc2)c2sc3nc(C)nn3c2O)CC1 (stereo not drawn),i,i,i,-9,0.1,i,·,·,·
C/C(=N\NC(=O)Cn1nc(C)c([N+](=O)[O-])c1C)c1ccco1,i,i,i,-12,-0.32,i,·,·,·
CN1CCN(C(=O)c2ccc(Cl)c(S(=O)(=O)N3CCCCCC3)c2)CC1,i,i,i,-17,0.95,i,·,·,·
CCc1nc(N2CCN(C(=O)c3ccco3)CC2)c2c3c(sc2n1)CCCC3,-10*,i,i,-15,-0.65,i,50%*,i,i
COc1cc(/C=C2\SC(=S)N(CC(=O)NC3=NCCS3)C2=O)cc(OC)c1OC,i,i,i,-12,0.3,i,·,·,·
CCCCN1CC[C@H]2C=CC[C@@H](C(=O)Nc3ccc(Cl)cc3Cl)[C@H]2C1=O,i,i,i,-11,·,i,i,i,i
O=C(NCC[C@@H]1C[C@@H]2C=C[C@H]1C2)c1cc(COc2ccc(F)cc2F)on1,-21*,i,i,-8,·,i,40%*,i,38%*
CC1CN(c2nc3ccccc3cc2-c2ccccc2)CC(C)O1 (stereo not drawn),i,i,i,-11,-0.71,i,i,i,i
